Measurements from ChEMBL document CHEMBL4665651, “Design, synthesis, and biological evaluation of some novel 4-aminoquinazolines as Pan-PI3K inhibitors” (Bioorg Med Chem, 2019).
The source made the active and inactive calls. The calls are words filed in the database; no cut-off is given here.

Tests used:
L02 = experiment: Cytotoxicity against human L02 cells assessed as reduction in cell viability incubated for 72 hrs by SRB assay; assay type: cell-based; settings: L02, 72 h
How it was run: (§1)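 Normal cells exposed to a range of compound concentrations for 72 h at 37 °C in 5% CO₂. Cells TCA-fixed and viability read by SRB protein staining, normalized to day-0 and negative-control OD. IC50 from non-linear regression; values are means of triplicate measurements.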

MCF7 [1] = experiment: Inhibition of PI3K in human MCF7 cells assessed as decrease in p-Akt/Akt ratio at 0.1 to 10 uM by Western blot analysis; settings: dose microM 0.1-10
MCF7 [2] = experiment: Induction of apoptosis in human MCF7 cells assessed as chromatin condensation at 0.2 to 0.8 uM incubated for 48 hrs by Hoechst 33342 staining based fluorescence microscopic analysis; assay type: functional, cell-based; settings: dose microM 0.2-0.8, time 48.0 hrs
How it was run: (§2)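 MCF-7 cells seeded at 2×10⁵ per well in 6-well plates and allowed to settle 12 h. Treated 48 h, with medium-only controls. Stained with Hoechst 33342 for 30 min, washed, and nuclear morphology imaged by fluorescence microscopy.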

MCF7 [3] = experiment: Induction of apoptosis in human MCF7 cells assessed as necrotic cells at 0.2 uM incubated for 48 hrs by annexin V-FITC and propidium iodide staining based flow cytometry analysis (reference value: 0.3 %); assay type: functional
HUVEC = experiment: Cytotoxicity against HUVEC cells assessed as reduction in cell viability incubated for 72 hrs by SRB assay; assay type: cell-based; settings: Homo sapiens; how it was run: as §1
HCT-116 = experiment: Antiproliferative activity against human HCT-116 cells assessed as reduction in cell viability incubated for 72 hrs by SRB assay; assay type: functional, cell-based; settings: HCT-116, 72 h
MCF7 [4] = experiment: Induction of apoptosis in human MCF7 cells assessed as early apoptotic cells at 0.8 uM incubated for 48 hrs by annexin V-FITC and propidium iodide staining based flow cytometry analysis (reference value: 2.7 %); assay type: functional
MCF7 [5] = experiment: Induction of apoptosis in human MCF7 cells assessed as necrotic cells at 0.4 uM incubated for 48 hrs by annexin V-FITC and propidium iodide staining based flow cytometry analysis (reference value: 0.3 %); assay type: functional
[6] = target: Phosphatidylinositol 4,5-bisphosphate 3-kinase catalytic subunit beta isoform (Homo sapiens, UniProt P42338); experiment: Inhibition of PI3Kbeta (unknown origin) using lipid as substrate incubated for 15 mins followed by substrate addition and measured after 60 mins ADPGloTM reagent based assay
Chain of Phosphatidylinositol 4,5-bisphosphate 3-kinase catalytic subunit beta isoform (P42338 whole entry, canonical isoform): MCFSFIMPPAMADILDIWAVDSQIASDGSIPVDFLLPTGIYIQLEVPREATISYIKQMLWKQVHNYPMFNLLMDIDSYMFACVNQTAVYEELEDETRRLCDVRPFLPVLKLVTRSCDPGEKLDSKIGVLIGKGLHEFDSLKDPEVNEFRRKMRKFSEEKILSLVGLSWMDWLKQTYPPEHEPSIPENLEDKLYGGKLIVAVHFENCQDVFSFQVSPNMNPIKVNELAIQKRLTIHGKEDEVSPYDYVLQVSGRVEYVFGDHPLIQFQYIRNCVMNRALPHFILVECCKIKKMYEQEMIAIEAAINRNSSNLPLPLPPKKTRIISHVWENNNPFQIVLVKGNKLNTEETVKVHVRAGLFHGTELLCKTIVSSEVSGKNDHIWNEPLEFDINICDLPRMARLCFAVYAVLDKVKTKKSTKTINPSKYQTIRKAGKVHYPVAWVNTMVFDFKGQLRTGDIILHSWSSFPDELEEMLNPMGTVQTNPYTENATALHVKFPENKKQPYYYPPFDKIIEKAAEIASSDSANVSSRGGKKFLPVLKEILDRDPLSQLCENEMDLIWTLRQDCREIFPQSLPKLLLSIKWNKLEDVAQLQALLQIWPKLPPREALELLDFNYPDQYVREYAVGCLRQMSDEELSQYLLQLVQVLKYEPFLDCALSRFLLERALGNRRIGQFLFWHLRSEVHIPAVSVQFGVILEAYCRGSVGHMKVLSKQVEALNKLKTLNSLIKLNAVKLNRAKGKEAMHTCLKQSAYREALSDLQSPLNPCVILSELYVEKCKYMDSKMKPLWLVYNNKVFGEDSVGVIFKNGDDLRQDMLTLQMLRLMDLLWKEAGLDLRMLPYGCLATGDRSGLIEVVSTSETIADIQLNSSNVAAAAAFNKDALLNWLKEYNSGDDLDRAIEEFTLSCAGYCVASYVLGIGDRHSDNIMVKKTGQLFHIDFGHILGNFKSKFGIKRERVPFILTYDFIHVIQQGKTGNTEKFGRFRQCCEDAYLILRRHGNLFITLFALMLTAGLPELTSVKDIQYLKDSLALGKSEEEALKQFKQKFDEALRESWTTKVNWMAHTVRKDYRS
How it was run: (§3)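 ADP-Glo luminescent readout of ADP formed. Isoforms tested: p110α/p85α, p110β/p85α, p120γ and p110δ/p85α, each in PI3K reaction buffer with lipid substrate. Enzyme preincubated with compound for 15 min at room temperature. ADP-Glo reagent added for 40 min, then detection reagent for 40 min. IC50 from normalized nonlinear dose–response fit.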

MCF7 [7] = experiment: Induction of apoptosis in human MCF7 cells assessed as necrotic cells at 0.8 uM incubated for 48 hrs by annexin V-FITC and propidium iodide staining based flow cytometry analysis (reference value: 0.3 %); assay type: functional
MCF7 [8] = experiment: Induction of apoptosis in human MCF7 cells assessed as nuclear fragmentation at 0.2 to 0.8 uM incubated for 48 hrs by Hoechst 33342 staining based fluorescence microscopic analysis; assay type: functional, cell-based; settings: dose microM 0.2-0.8, time 48.0 hrs; how it was run: as §2
MCF7 [9] = experiment: Induction of apoptosis in human MCF7 cells assessed as viable cells at 0.4 uM incubated for 48 hrs by annexin V-FITC and propidium iodide staining based flow cytometry analysis (reference value: 87.7 %); assay type: functional; settings: read-out: Activity
[10] = target: T1, Phosphatidylinositol 4,5-bisphosphate 3-kinase catalytic subunit delta isoform (Homo sapiens, UniProt O00329); experiment: Inhibition of PI3Kdelta (unknown origin) using lipid as substrate incubated for 15 mins followed by substrate addition and measured after 60 mins ADPGloTM reagent based assay; how it was run: as §3
T1 sequence (O00329 whole entry): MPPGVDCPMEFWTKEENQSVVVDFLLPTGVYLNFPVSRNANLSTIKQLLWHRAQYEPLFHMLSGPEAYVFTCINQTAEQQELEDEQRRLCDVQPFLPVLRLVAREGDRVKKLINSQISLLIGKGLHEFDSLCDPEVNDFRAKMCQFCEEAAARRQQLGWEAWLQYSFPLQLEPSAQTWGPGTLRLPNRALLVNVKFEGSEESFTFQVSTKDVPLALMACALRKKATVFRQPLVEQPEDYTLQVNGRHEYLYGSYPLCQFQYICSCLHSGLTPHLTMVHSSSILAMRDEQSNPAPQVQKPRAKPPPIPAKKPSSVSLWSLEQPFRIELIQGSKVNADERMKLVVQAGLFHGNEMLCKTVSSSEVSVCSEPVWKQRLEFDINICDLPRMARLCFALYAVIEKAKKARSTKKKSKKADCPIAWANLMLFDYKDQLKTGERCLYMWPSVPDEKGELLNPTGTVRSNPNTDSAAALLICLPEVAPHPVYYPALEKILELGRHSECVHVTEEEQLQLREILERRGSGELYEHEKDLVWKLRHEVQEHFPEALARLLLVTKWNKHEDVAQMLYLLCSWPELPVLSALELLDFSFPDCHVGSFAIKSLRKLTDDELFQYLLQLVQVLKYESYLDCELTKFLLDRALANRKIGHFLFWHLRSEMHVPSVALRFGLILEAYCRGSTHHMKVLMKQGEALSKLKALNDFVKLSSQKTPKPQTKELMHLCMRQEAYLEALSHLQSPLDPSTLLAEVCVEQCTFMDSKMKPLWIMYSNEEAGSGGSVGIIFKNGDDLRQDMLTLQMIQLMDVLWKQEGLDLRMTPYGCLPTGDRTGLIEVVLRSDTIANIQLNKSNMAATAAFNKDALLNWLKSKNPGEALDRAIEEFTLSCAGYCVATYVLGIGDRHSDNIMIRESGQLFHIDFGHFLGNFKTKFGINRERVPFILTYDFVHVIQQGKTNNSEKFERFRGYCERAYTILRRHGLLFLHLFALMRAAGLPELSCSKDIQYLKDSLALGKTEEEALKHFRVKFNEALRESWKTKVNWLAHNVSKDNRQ

MCF7 [11] = experiment: Antiproliferative activity against human MCF7 cells assessed as reduction in cell viability incubated for 72 hrs by SRB assay; assay type: functional, cell-based; settings: MCF7, 72 h
How it was run: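 Cell lines grown at 37 °C in 5% CO₂: A549 in RPMI1640, MCF-7 in DMEM, each with 10% FBS plus penicillin/streptomycin/amphotericin B. Cells exposed to a range of compound concentrations for 72 h, then TCA-fixed and SRB-stained. Growth inhibition = 100 − 100×(OD sample − OD day 0)/(OD negative control − OD day 0). IC50 from non-linear regression of percent growth against concentration.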

MCF7 [12] = experiment: Inhibition of PI3K in human MCF7 cells assessed as Akt phosphorylation by Western blot analysis; assay type: cell-based; settings: dose microM 0.1-10
How it was run: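 MCF-7 cells treated at 0.1, 1 and 10 μM, then washed in cold PBS and lysed in RIPA buffer with protease and phosphatase inhibitors. Equal protein run on 10% SDS-PAGE and transferred to PVDF. Blots probed for total Akt and phospho-Akt (Ser473), with GAPDH as loading control.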

MCF7 [13] = experiment: Induction of apoptosis in human MCF7 cells assessed as late apoptotic cells at 0.4 uM incubated for 48 hrs by annexin V-FITC and propidium iodide staining based flow cytometry analysis (reference value: 9.2 %); assay type: functional

- IC50 (HCT-116): 330 nM
- IC50 [6]: 2.99 nM
- IC50 [10]: 0.48 nM
- IC50 (MCF7 [11]): 220 nM
SMILES: COc1ncc(-c2ccc3ncnc(Nc4cnn(CCO)c4)c3c2)cc1NS(=O)(=O)c1ccc(F)cc1F
- IC50 (L02): 60000 nM
- inhibition (MCF7 [1]): Active
- Activity (MCF7 [2]): Active
- Activity (MCF7 [3]): 2.2%
- IC50 (HUVEC): 19600 nM
- Activity (MCF7 [4]): 4.8%
- Activity (MCF7 [5]): 2.6%
- Activity (MCF7 [7]): 2.7%
- Activity (MCF7 [8]): Active
- viability at 0.4 µM (MCF7 [9]): 70%
- inhibition (MCF7 [12]): Dose-dependent effect
- Activity (MCF7 [13]): 23.6%
